Screening results from PubChem BioAssay.
TRPC6 inh = mouse TRPC6 channel inhibitors, primary screen, cell-based, HEK293, membrane potential dye | Short transient receptor potential channel 6 (Mus musculus), Q61143 | B-score at 10 µM | ACh-evoked depolarization; hits give low values | 310,000 tested, 1.1% active;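 active = B-score under library mean minus 3 SD, initial fluorescence not abnormally high, positive integrated signal ratio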;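 note: B-score derived from integrated fluorescence ratio over the kinetic read; more negative B-score means stronger inhibition of depolarization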
TRPC6 activator = mouse TRPC6 channel activators, primary screen, cell-based, HEK293, membrane potential dye | Short transient receptor potential channel 6 (Mus musculus), Q61143 | HEK293-TRPC6 membrane potential dye fluorescence; hits give high values | B-score at 10 µM | 310,000 tested, 0.13% active;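 active = B-score of the integrated fluorescence ratio above library mean plus 3 SD, and starting fluorescence ratio within library mean plus 5 SD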;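 note: higher score means more depolarization so channel activation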
TRPC4 potent = positive allosteric modulators of TRPC4, primary screen, cell-based, mouse TRPC4beta, HEK293 mu-opioid, Fluo-4 calcium | Short transient receptor potential channel 4 (Mus musculus), Q9QUQ5 | DAMGO EC20, Fluo-4 Ca2+ flux; hits give high values | AID 2227, 2009 | B-score at 10 µM | 310,000 tested, 0.42% active;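 active = B-score of calcium response area above 5 SD of library B-scores, with initial fluorescence ratio within 5 SD of library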;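 note: B-score of integrated fluorescence ratio over time as area under calcium response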
TRPC4 agonist = activators of mouse TRPC4 channel, primary screen, Fluo4 calcium, HEK293 TRPC4beta/mu-opioid cells. Short transient receptor potential channel 4 (Mus musculus), Q9QUQ5. Fluo4 calcium fluorescence; hits give high values. B-score at 10 µM. 310,000 tested, 0.49% active. AID 2237, 2010;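 active = B-score above 5 SD of library B-scores, and initial fluorescence ratio not above library mean plus 5 SD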;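 note: positive B-score marks a calcium rise read as TRPC4 activation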
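system = HEK293 cells stably co-expressing mouse TRPC4beta and mu-opioid receptor | schedule = Fluo4 dye loading 45 min at room temperature, 110 s recording | measure = B-scored integrated calcium fluorescence ratio | signal = Fluo4 calcium-sensitive dye fluorescence, kinetic, 1 Hz baseline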
TRPC4 block = inhibitors of mouse TRPC4 channel, primary screen, Fluo4 calcium, HEK293 TRPC4beta/mu-opioid cells; B-score at 10 µM; DAMGO-evoked Fluo4 calcium flux; hits give low values; AID 2247, 2010; Short transient receptor potential channel 4 (Mus musculus), Q9QUQ5; 300,000 tested, 0.39% active;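 active = B-score over 3 SD under the library average, no early fluorescence shift, positive overall ratio signal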
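Assay system: TRPC4beta/mu-opioid receptor HEK293 cell line; compound dosing: single concentration per test compound; detection: Fluo4 Ca2+ flux fluorescence; evaluation: per-well B score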
FID counter = compounds displacing fluorescent DNA intercalator, primary screen, artefact control for HCV NS3 helicase inhibitor project, biochemical, FID fluorescence | DNA fluorescent intercalator displacement | inhibition, % at 7.9 µM | AID 1845, 2009 | 290,000 tested, 0.17% active; in the data active = inhibition above about 37%;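 note: 0% = vehicle and 100% = reference compound; higher means more ethidium bromide displaced from hairpin DNA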
HEK293 MPD ctr = parental HEK293 membrane potential modulation, confirmation, counter-screen for TRPC6 modulator project, cell-based; shares compounds with TRPC6 inh; membrane potential dye fluorescence; membrane potential signal change, % at 10 µM; 2,400 tested, 51% active; AID 488924, 2010;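 active = membrane potential signal moves up or down beyond 5 SD from buffer-only wells, on both duplicate plates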
HEK293 MPD ctr 2 = second counter-screen for TRPC6 modulators: effect in parental HEK293 cells | inhibition, % at 10 µM | membrane potential dye fluorescence; after compound, maximal acetylcholine stimulation | 2,400 tested, 14% active | shares compounds with TRPC6 inh;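 active = membrane potential signal drops by more than 5 SD from the mean control signal, in both duplicate plates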;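 note: plate controls were acetylcholine ECmax control wells for no effect and buffer only wells for full effect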
TRPC4 ctr mod = TRPC4 modulation by TRPC6 hit compounds, confirmation, selectivity assay for TRPC6 modulator project, cell-based, HEK293 TRPC4/mu-opioid, membrane potential dye, mouse; AID 488927, 2010; 2,400 tested, 69% active; membrane potential fluorescence; percent change from control (negative = decrease, positive = increase), % at 10 µM; shares compounds with TRPC6 inh;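 active = membrane potential signal moved up or down beyond 5 SD of buffer control wells, in both duplicate plates, actives on both sides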;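 note: plate controls were assay buffer wells for no effect and DAMGO maximal-effect wells for full effect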
TRPC4/MOR inh 2 = mouse TRPC4 off-target activity of TRPC6 modulators, second screen | shares compounds with TRPC6 inh | HEK293 TRPC4/mu-opioid, membrane potential dye fluorescence; stimulated with maximal-effect DAMGO | inhibition, % at 10 µM | 2,400 tested, 55% active | AID 488928;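 active = drop in membrane potential signal beyond 5 SD of the control wells in both duplicate plates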;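 note: TRPC4 counter screen for TRPC6 hits run under conditions tuned for TRPC6 not TRPC4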
TRPC6 block conf = mouse TRPC6 channel inhibitors, confirmation, HEK293 cells, membrane potential dye, duplicate. shares compounds with TRPC6 inh. ACh-evoked depolarization. inhibition, % at 10 µM. 3,300 tested, 43% active. AID 488960, 2010;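 active = fluorescence ratio falls more than 5 SD below the full-stimulation control mean, in both duplicate runs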;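 note: integrated fluorescence ratio of peak minus minimum over baseline after agonist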
TRPC6 act conf = mouse TRPC6 channel activators, confirmation, HEK293 cells, membrane potential dye, duplicate | HEK293-TRPC6 membrane potential dye fluorescence, FDSS | AID 488961, 2010 | 2,800 tested, 11% active | activation, % at 10 µM | shares compounds with TRPC6 inh;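 active = ratio signal rise beyond 5 SD above unstimulated control wells' mean, seen in both duplicate runs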;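 note: plate controls were buffer EC0 wells for no effect and acetylcholine ECmax response for full effect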
Numbers without * were called inactive; i = inactive; nt = no result given. An excerpt weighted towards active compounds, which were near 2.3% of everything screened.

SMILES	TRPC6 inh	TRPC6 activator	TRPC4 potent	TRPC4 agonist	TRPC4 block	FID counter	HEK293 MPD ctr	HEK293 MPD ctr 2	TRPC4 ctr mod	TRPC4/MOR inh 2	TRPC6 block conf	TRPC6 act conf
CCOc1ccc(C(=O)O/N=C(\N)c2ccccn2)cc1OCC	-5.9*	i	i	i	i	-26	-94%*	i	-22%*	i	i	i
O=C(O)CN1C(=O)C2C3C=CC(C3)C2C1=O (configuration not stated)	i	i	i	i	i	9	nt	nt	nt	nt	nt	nt
CN1CCN(c2ccc([N+](=O)[O-])cc2/C=N/NC(=O)c2ccc(F)cc2)CC1	-6*	i	i	i	i	16	-174%*	i	-34%*	i	i	i
Cc1ccccc1C(OCCN(C(C)C)C(C)C)c1ccccc1 (configuration not stated)	-5*	i	i	i	i	12	209%*	88%*	44%*	44%*	80%*	nt
COC(=O)c1ccccc1NC(=O)CN1CCCCCC1	i	i	i	i	i	-1	nt	nt	nt	nt	nt	nt
Cc1ccc(C#CC[N+]2(CC#Cc3ccc(C)cc3)CCCCC2)cc1	-5.4*	i	i	i	i	9	92%*	i	17%*	i	44%*	nt
CCc1ccc(CCC(=O)Nc2ccc(C(C)=O)cc2)o1	i	i	i	i	i	-8	nt	nt	nt	nt	nt	nt
CCCN(C(=O)COC(=O)COc1c(C)cccc1C)c1c(N)n(Cc2ccccc2)c(=O)[nH]c1=O	i	i	i	i	i	nt	nt	nt	nt	nt	nt	nt
O=C(NC1CCN(Cc2ccccc2)CC1)C1COc2ccccc2O1 (configuration not stated)	-5.7*	i	i	i	i	6	104%*	86%*	12%*	29%*	72%*	nt
Cc1ccc(S(=O)(=O)/N=C2/NC(=O)/C(=C/c3ccc(Br)o3)S2)cc1	i	i	i	i	i	-11	nt	nt	nt	nt	nt	nt
Cc1cccc(N2CCN(C(=O)c3ccc4c(c3)c(C)c(C)n4C)CC2C)c1 (configuration not stated)	-5.1*	i	i	i	i	-51	i	i	i	i	i	i
